From ChEMBL document CHEMBL5653631, “A Potent and Selective ULK1 Inhibitor Suppresses Autophagy and Sensitizes Cancer Cells to Nutrient Stress” (iScience, 2018)

Key:
[1] = target: Ephrin type-A receptor 5 (Homo sapiens) (UniProt P54756); experiment: Inhibition of human recombinant EphA5 at 40 nM in presence of ATP by radiometric assay relative to control
[2] = target: Serine/threonine-protein kinase WNK3 (Homo sapiens) (UniProt Q9BYP7); experiment: Inhibition of human recombinant Wnk3 at 40 nM in presence of ATP by radiometric assay relative to control
[3] = target: Activated CDC42 kinase 1 (Homo sapiens) (UniProt Q07912); experiment: Inhibition of human recombinant ACK at 40 nM related to control ULK1
How it was run: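 Radiometric activity assays in a panel of 327 human recombinant kinases, each run in duplicate at one inhibitor concentration. Activity remaining is expressed as percent of vehicle control, and percent inhibition is calculated as 100% minus percent activity remaining.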

[4] = target: Cell division cycle 7-related protein kinase (Homo sapiens) (UniProt O00311); experiment: Inhibition of human recombinant CDC7 at 40 nM related to control ULK1
[5] = target: Casein kinase II subunit alpha' (Homo sapiens) (UniProt P19784); experiment: Inhibition of human recombinant CK2a2 at 40 nM related to control ULK1
[6] = target: T1, Ephrin type-B receptor 3 (Homo sapiens) (UniProt P54753); experiment: Inhibition of human recombinant EphB3 at 40 nM related to control ULK1
T1 sequence (whole entry): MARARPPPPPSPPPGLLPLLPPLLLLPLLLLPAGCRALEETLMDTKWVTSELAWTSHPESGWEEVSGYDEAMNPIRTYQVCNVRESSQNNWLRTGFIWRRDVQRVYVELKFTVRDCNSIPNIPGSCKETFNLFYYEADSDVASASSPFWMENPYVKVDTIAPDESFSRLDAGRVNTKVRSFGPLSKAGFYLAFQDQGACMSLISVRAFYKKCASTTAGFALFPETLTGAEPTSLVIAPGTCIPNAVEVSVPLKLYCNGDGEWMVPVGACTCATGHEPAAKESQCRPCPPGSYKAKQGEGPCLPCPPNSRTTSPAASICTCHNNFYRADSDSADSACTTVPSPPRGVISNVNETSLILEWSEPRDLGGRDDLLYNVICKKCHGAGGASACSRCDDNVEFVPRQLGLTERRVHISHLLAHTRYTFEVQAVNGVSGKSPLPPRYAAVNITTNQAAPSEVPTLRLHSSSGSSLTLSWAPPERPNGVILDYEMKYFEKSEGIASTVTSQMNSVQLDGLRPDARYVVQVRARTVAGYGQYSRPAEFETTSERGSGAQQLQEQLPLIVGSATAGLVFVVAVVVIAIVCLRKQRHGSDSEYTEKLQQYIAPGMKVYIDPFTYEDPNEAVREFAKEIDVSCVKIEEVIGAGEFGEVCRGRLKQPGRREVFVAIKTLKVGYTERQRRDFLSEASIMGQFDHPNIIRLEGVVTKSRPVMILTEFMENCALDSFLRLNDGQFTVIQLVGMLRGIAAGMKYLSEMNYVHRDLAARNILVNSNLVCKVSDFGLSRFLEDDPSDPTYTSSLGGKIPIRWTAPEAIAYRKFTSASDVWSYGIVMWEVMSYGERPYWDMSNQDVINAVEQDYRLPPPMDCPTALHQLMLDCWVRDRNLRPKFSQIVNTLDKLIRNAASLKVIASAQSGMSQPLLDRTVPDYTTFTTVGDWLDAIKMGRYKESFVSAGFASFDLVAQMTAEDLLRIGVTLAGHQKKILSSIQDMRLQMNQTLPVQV

[7] = target: Ephrin type-A receptor 5 (Homo sapiens) (UniProt P54756); experiment: Inhibition of human recombinant EphA5 at 15 nM in presence of ATP by radiometric assay relative to control
[8] = target: T2, Serine/threonine-protein kinase PLK4 (Homo sapiens) (UniProt O00444); experiment: Inhibition of human recombinant PLK4 at 15 nM in presence of ATP by radiometric assay relative to control
T2 sequence (whole entry): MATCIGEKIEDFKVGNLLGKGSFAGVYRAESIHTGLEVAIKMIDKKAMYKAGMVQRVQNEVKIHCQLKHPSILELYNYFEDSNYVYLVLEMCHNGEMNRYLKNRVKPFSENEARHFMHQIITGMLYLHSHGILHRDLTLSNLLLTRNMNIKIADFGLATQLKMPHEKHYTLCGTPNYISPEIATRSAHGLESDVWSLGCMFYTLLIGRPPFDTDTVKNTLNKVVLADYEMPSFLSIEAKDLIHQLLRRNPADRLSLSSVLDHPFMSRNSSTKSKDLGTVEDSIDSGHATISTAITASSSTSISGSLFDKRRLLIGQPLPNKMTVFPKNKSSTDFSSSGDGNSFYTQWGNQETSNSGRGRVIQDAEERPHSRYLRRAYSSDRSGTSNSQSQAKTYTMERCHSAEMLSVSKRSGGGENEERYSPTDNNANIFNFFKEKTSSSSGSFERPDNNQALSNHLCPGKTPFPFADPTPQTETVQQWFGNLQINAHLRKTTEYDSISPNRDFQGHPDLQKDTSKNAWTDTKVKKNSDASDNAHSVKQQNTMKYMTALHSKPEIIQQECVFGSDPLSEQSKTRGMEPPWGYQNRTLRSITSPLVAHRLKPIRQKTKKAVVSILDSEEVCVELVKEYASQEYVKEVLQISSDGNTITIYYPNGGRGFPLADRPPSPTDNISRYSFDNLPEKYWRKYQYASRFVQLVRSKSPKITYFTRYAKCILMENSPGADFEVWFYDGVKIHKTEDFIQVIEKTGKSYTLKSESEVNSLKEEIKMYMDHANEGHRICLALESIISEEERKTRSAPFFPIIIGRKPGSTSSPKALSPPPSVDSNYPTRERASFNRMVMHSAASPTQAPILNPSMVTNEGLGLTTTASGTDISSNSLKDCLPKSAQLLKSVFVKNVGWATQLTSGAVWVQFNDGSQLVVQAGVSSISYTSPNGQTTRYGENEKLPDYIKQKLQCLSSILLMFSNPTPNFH

[9] = target: Calcium/calmodulin-dependent protein kinase kinase 1 (Homo sapiens) (UniProt Q8N5S9); experiment: Inhibition of human recombinant CaMKK1 at 15 nM related to control ULK1
[10] = target: Dual specificity protein kinase CLK4 (Homo sapiens) (UniProt Q9HAZ1); experiment: Inhibition of human recombinant CLK4 at 15 nM related to control ULK1
[11] = target: Receptor tyrosine-protein kinase erbB-2 (Homo sapiens) (UniProt P04626); experiment: Inhibition of human recombinant ErbB2 at 15 nM related to control ULK1
[12] = target: Protein kinase C alpha type (Homo sapiens) (UniProt P17252); experiment: Inhibition of human recombinant PKCa at 15 nM related to control ULK1
[13] = target: Receptor tyrosine-protein kinase erbB-2 (Homo sapiens) (UniProt P04626); experiment: Inhibition of human recombinant ErbB2 at 500 nM related to control ULK1
[14] = target: Cyclin-dependent kinase 18 (Homo sapiens) (UniProt Q07002); experiment: Inhibition of human recombinant PCTAIRE3 at 500 nM related to control ULK1
[15] = target: Ribosomal protein S6 kinase alpha-3 (Homo sapiens) (UniProt P51812); experiment: Inhibition of human recombinant RSK2 at 500 nM related to control ULK1
Ribosomal protein S6 kinase alpha-3 (Homo sapiens), sequence (P51812 whole entry): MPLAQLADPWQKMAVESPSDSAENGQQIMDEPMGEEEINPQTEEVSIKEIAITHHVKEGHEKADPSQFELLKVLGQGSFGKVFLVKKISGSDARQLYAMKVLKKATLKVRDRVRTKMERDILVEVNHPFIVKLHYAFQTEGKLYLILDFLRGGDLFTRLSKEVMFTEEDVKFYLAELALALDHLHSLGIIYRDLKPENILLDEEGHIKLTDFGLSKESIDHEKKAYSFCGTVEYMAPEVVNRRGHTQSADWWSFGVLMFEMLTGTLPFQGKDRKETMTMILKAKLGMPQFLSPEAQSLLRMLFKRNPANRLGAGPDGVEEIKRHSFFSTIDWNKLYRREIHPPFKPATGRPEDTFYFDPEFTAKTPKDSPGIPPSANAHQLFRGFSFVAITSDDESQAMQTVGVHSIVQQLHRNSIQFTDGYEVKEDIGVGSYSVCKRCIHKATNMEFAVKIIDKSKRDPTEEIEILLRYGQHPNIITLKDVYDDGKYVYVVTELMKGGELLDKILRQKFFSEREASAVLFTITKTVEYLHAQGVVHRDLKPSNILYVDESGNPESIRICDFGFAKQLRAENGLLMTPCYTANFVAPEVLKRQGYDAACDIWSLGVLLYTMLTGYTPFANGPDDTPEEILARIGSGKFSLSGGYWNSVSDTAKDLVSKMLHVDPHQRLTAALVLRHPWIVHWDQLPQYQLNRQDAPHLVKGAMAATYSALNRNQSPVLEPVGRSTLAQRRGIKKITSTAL

Receptor tyrosine-protein kinase erbB-2 (Homo sapiens), sequence (P04626 whole entry): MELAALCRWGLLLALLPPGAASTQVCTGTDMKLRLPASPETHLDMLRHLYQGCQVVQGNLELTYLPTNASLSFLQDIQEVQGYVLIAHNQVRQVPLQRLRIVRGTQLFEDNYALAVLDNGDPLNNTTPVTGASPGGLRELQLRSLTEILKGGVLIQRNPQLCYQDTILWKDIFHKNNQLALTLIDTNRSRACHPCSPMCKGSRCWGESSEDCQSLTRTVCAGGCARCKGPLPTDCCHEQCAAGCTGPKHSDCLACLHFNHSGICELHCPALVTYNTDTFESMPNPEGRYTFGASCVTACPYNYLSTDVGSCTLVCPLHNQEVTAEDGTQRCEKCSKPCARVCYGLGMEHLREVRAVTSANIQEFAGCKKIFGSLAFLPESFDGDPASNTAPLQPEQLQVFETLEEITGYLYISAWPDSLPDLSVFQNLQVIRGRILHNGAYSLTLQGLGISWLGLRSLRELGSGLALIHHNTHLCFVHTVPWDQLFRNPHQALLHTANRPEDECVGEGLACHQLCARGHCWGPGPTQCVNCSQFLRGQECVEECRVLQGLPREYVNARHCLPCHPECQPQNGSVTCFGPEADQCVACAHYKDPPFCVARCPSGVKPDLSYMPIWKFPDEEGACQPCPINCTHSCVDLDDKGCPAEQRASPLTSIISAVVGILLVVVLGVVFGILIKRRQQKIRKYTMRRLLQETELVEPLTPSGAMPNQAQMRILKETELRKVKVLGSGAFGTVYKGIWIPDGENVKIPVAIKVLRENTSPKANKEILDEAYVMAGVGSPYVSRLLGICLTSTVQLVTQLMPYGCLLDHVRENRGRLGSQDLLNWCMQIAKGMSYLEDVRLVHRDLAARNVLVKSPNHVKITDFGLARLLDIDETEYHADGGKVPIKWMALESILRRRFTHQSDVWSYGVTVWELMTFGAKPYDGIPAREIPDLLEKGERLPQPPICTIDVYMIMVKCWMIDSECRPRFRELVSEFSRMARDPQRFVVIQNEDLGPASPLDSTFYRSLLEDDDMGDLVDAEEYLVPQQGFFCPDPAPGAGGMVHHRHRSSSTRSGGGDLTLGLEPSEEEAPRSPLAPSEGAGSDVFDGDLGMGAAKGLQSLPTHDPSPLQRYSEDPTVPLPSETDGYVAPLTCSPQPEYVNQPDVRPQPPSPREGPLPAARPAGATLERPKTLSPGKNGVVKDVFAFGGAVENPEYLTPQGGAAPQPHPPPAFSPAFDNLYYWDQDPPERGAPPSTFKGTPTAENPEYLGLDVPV
Ephrin type-A receptor 5 (Homo sapiens), sequence (P54756 whole entry): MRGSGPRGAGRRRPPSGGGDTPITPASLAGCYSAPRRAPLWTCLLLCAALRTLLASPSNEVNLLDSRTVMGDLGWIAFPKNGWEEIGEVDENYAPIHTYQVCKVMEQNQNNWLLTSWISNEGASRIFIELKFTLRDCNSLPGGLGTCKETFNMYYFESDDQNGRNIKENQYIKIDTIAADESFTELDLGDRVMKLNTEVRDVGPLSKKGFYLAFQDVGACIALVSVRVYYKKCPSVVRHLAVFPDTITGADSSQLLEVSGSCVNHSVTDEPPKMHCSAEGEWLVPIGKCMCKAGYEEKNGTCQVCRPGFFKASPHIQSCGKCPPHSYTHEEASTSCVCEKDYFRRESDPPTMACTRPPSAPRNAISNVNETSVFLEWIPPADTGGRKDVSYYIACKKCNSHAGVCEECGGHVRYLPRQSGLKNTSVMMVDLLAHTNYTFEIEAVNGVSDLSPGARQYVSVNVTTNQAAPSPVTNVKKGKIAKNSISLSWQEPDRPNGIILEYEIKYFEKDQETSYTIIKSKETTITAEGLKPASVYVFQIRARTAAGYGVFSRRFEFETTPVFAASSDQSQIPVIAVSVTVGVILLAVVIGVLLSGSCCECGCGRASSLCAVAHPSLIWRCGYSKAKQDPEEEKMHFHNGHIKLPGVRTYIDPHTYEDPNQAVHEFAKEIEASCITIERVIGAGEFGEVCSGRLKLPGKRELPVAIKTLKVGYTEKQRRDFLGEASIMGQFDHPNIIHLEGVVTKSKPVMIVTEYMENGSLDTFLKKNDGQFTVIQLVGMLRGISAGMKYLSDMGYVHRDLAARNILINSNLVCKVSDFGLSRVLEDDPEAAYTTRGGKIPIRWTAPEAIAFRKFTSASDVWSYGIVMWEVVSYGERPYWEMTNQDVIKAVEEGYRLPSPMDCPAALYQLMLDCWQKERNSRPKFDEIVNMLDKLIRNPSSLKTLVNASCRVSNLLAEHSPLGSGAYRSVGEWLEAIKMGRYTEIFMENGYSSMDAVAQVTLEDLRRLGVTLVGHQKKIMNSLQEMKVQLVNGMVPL
Casein kinase II subunit alpha' (Homo sapiens), sequence (P19784 whole entry, looked up): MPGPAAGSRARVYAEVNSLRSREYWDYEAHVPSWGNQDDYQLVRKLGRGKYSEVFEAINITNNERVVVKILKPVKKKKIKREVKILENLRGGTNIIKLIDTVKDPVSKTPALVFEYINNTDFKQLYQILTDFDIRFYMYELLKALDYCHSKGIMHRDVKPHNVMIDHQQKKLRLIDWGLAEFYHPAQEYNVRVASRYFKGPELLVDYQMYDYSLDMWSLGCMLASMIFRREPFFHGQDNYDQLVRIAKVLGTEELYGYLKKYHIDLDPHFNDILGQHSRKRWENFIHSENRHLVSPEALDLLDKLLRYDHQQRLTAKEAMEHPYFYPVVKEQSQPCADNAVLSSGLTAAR
Activated CDC42 kinase 1 (Homo sapiens), sequence (Q07912 whole entry, looked up): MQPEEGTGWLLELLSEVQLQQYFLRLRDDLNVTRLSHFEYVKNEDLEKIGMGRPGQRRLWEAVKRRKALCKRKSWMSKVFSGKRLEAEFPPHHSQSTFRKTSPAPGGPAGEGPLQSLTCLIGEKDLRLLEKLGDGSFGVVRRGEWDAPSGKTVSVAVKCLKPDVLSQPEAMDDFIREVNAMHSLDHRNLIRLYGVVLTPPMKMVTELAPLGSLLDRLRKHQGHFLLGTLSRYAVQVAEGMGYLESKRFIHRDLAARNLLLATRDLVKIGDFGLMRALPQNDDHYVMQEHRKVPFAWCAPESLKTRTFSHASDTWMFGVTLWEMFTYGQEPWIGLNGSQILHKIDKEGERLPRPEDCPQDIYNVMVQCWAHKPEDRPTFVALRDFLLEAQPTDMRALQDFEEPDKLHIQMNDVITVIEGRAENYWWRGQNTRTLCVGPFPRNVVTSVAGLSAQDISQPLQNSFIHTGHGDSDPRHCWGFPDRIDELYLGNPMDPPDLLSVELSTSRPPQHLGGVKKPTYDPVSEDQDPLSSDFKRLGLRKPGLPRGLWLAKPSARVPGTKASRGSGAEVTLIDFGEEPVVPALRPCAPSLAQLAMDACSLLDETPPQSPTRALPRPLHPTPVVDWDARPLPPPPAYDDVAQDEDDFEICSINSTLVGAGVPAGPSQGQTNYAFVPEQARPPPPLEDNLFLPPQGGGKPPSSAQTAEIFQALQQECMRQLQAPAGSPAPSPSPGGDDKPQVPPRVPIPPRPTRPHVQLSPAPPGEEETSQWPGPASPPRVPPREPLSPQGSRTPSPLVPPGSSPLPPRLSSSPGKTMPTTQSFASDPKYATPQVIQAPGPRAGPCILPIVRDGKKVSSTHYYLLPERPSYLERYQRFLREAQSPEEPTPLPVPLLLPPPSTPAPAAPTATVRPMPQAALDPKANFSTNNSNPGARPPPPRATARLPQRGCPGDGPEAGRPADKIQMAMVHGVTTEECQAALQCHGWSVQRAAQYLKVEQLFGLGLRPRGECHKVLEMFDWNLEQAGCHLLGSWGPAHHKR

Compound: O=C(N[C@@H](C1CC1)C(F)(F)F)c1cc(-c2cnn3cc(-c4ccc(F)cc4)cnc23)cs1
- inhibition [1]: 0%
- inhibition [2]: 3%
- fold change (FC) [3]: 0.23
- fold change (FC) [4]: 0.53
- fold change (FC) [5]: 0.11
- fold change (FC) [6]: 0

Compound: CC(C)[C@H](NC(=O)c1cc(-c2cnn3cc(-c4ccc(OCCN5CCCCC5)cc4)cnc23)cs1)C(F)(F)F
- inhibition [7]: 0%
- inhibition [8]: 31%
- fold change (FC) [9]: 0
- fold change (FC) [10]: 0.94
- fold change (FC) [11]: 0
- fold change (FC) [12]: 0.08

Compound: CNC(=O)c1ccccc1Oc1nc(Nc2cc(OC)c(OC)c(OC)c2)ncc1Br
- fold change (FC) [13]: 0
- fold change (FC) [14]: 0.27
- fold change (FC) [15]: 0.5
